Screening results (PubChem BioAssay)
This excerpt belongs to a sample that is enriched for hits.
STK33 inh: inhibitors of human STK33 kinase; inhibition, % at 10 µM; purified STK33, MBP phosphorylation, ADP-Glo luminescence; actives 0.073% (n = 320,000);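 active = inhibition at or above 25%, using the most active replicate where run in duplicate; inactive = inhibition below 25%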
DYRK1A inh: blocks rat Dyrk1A kinase activity | Q63470 | ADP-Glo luminescence, NFATc1 peptide | AID 504441 | inhibition, % at 12.5 µM | actives 0.43% (n = 310,000); in the data active = inhibition above about 50%
GSK3A inh: inhibitors of human GSK-3 alpha kinase | P49840 | ADP-Glo luminescence, 60 min | inhibition, % at 10 µM | actives 0.1% (n = 320,000) | AID 2650;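 active = more than half of replicates show inhibition above 20%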;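 also: GST-tagged GSK-3 alpha with peptide substrate and 25 µM ATP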
GSK3B inh: human GSK3beta kinase inhibition | activity score (negative = inhibition), % at 10 µM | GST-GSK3beta kinase, ADP-Glo luminescence, 60 min; stronger effect = lower value | actives 0.038% (n = 300,000) | AID 2097 | P49841;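 active = more than half of replicate wells score below -50%, meaning over 50% inhibition versus plate controls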
Target sequence (P49841 whole entry, looked up): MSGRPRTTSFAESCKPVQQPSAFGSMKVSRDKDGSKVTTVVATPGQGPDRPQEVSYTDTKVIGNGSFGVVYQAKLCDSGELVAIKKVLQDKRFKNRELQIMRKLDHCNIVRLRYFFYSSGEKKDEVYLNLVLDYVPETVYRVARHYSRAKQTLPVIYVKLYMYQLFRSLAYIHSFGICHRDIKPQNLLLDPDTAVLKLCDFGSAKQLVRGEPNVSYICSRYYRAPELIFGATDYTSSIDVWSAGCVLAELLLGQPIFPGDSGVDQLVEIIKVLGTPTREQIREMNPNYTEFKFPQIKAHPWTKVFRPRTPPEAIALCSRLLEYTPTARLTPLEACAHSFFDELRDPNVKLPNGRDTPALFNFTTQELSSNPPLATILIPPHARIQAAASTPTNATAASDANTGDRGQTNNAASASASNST
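Assay system: GST-tagged human GSK3beta kinase, cell-free; Input: 1.6 ng GSK3beta; Medium: Tris/MgCl2 kinase buffer; Timing: 60 min enzyme reaction, room temperature; Signal: ADP-Glo luminescence quantifying ADP generated by kinase; Evaluation: score relative to plate controls; Benchmarks: DMSO neutral wells and GW8510 at 20 µM as positive.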
Dyrk1A artifact: counter-screen for Dyrk1A inhibitors: ADP-Glo luciferase artifacts. shares compounds with DYRK1A inh. ADP-Glo luciferase artifact assay, no Dyrk1A, luminescence. AC50, µM (series often up to 12 µM). 1,300 tested, under 10 active. AID 588348;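 active = fitted half-maximal dose AC50 no more than ten times the top valid tested dose, with luminescence dropping as dose rises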
Of the large screens only hits and unclear results are named; the others gave an inactive call (follow-up assays come after a bar, where shown); ! = not active in a repeat.

CC(C)(C)[C@@H]1C=C(C(=O)N2CCN(Cc3ccccc3)CC2)O[C@H](OCc2ccc(CO)cc2)C1	none
Cc1ccc2c(c1)N(CC(=O)NC1CCCCC1)C(=O)c1cccnc1O2	DYRK1A inh 57.6 (no result: STK33 inh, GSK3A inh) | Dyrk1A artifact inactive
O=C(NCCN1C(=O)S/C(=C\c2ccc(Cl)cc2Cl)C1=O)C1=COCCO1	none
CCN1CCN(Cc2ccc(NC(=O)c3ccc(C)c(NC(=O)N4CCNC4=O)c3)cc2C(F)(F)F)CC1	DYRK1A inh 53.6! | Dyrk1A artifact inactive
COc1cc(/C=C2\SC(N3CCC(C)CC3)=NC2=O)ccc1O	DYRK1A inh 76.8 | Dyrk1A artifact inactive
Cc1cccnc1NC(=O)CCc1c[nH]c2ccccc12	none
COc1ccc(CCN2CC(C(=O)N(C)Cc3ccc(C)o3)CCC2=O)cc1 (stereo not drawn)	none
COc1ccc(-c2coc3cc(O)ccc3c2=O)cc1O	DYRK1A inh 56.5 | Dyrk1A artifact inactive
COc1ccc(-c2cn[nH]c2C)cc1	DYRK1A inh 62.6 | Dyrk1A artifact inactive
CCN(CC)CCNc1ccc(C)c2sc3ccc(O)cc3c(=O)c12	none (no result: STK33 inh, GSK3A inh, GSK3B inh)
O=C(NCCNC(=O)c1ccc(Cl)cc1Cl)c1cnccn1	none
COc1ccc2c(c1)CCc1cn3nc(C)cc3nc1-2	DYRK1A inh 80.7 (no result: GSK3A inh) | Dyrk1A artifact inactive
N#C/C(=C\c1cccs1)c1nc2ccccc2[nH]1	none
CC(=O)c1cccc(NC(=O)Nc2cccs2)c1	DYRK1A inh 53.1 | Dyrk1A artifact inactive
CCCCCC1CC(CC(C)C(=O)Nc2nncs2)C(=O)O1 (stereo not drawn)	DYRK1A inh 56.6 | Dyrk1A artifact inactive
COc1ccc(N2CCN(C(=O)COC(=O)c3ccc(C)o3)CC2)cc1	none
COc1ccc(OCC(=O)C2CC2)c(C#N)c1	none
O=[N+]([O-])c1ccc(O)c(/C=N/n2c(-c3ccccc3)n[nH]c2=S)c1	DYRK1A inh 56.6 | Dyrk1A artifact inactive
O=c1c(O[C@@H]2O[C@H](CO)C(O)C2O)c(-c2ccc(O)c(O)c2)oc2cc(O)cc(O)c12 (stereo partly drawn)	DYRK1A inh 63.5 (no result: GSK3B inh) | Dyrk1A artifact inactive
O=C(Cn1cc(COc2ccccc2C(F)(F)F)nn1)c1ccc(O)cc1	DYRK1A inh 50.8 (no result: STK33 inh, GSK3A inh, GSK3B inh) | Dyrk1A artifact inactive
O=C1CN(C(=O)C2CCC(=O)N(CCc3ccc(Cl)cc3)C2)CCN1 (stereo not drawn)	DYRK1A inh 54.5 | Dyrk1A artifact inactive
Oc1ccc(Nc2nc(-c3ccccc3)nc3ccccc23)cc1	DYRK1A inh 85.5 | Dyrk1A artifact inactive
CC(=O)c1[nH]c(C)c(C(=O)N2CCCC(Nc3cccc(F)c3)C2)c1C (stereo not drawn)	none
Nc1nnc(-c2cccc(F)c2)s1	none
COc1ccc(/C=c2\s/c(=C\C(=O)C(C)(C)C)[nH]c2=O)cc1O	DYRK1A inh 63.5, GSK3A inh 63.2 | Dyrk1A artifact inactive
Cn1c(=O)[nH]c2cc3ccccc3cc21	DYRK1A inh 51.9 | Dyrk1A artifact inactive
Oc1cccc2c(-c3nn[nH]n3)ccnc12	DYRK1A inh 69.5 (no result: GSK3B inh) | Dyrk1A artifact inactive
c1ccc2c(-c3nn[nH]n3)cccc2c1	none
O=C(Nc1nc2ccccc2s1)c1ccc(OCC2CCCO2)cc1 (stereo not drawn)	DYRK1A inh 57.2 | Dyrk1A artifact inactive
O=C(N/N=C/c1ccc(F)c(F)c1)c1cc2c(s1)-c1ccccc1CC2	none
CCOc1ccc(-c2c(C(=O)N/N=C(\C)c3cccnc3)nnn2-c2nonc2N)cc1	none
C[C@@H]1O[C@@H](Oc2c(-c3ccc(O)c(O)c3)oc3cc(O)cc(O)c3c2=O)[C@H](O)[C@H](O)[C@H]1O	none (no result: GSK3B inh)
Cc1cnc(NC(=O)c2ccc(OCC3CCCO3)cc2)s1 (stereo not drawn)	none (no result: DYRK1A inh)
O=C(c1ccc(-c2ccccc2Cl)s1)N1CCOCC1	none
CC(OC(=O)CCN=C1NS(=O)(=O)c2ccccc21)C(=O)Nc1ccc(N(C)C)cc1 (stereo not drawn)	none (no result: DYRK1A inh, GSK3B inh)
N#C/C(=C/c1ccc(O)c(O)c1)c1nc2ccccc2[nH]1	DYRK1A inh 67.1 | Dyrk1A artifact inactive
Cc1cccc(C(C)C)c1NC(=O)c1c(-c2ccccc2)noc1C	none
Cc1ccc(C(=O)OCC(=O)N(C)c2c(N)n(Cc3ccccc3)c(=O)[nH]c2=O)s1	none
C[C@@H]1O[C@@H](O[C@H]2[C@H](O)[C@@H](O)[C@H](Oc3c(-c4ccc(O)c(O)c4)oc4cc(O)cc(O)c4c3=O)O[C@@H]2CO)[C@H](O)[C@H](O)[C@H]1O	DYRK1A inh 52.1 (no result: GSK3B inh) | Dyrk1A artifact inactive
O=C1OCc2cccc3cccc1c23	DYRK1A inh 51.0 | Dyrk1A artifact inactive
Nc1cc2c([N+](=O)[O-])cccc2o1	DYRK1A inh 59.9 | Dyrk1A artifact inactive
COc1ccc2c(c1)CCc1c-2n[nH]c1C(=O)O	DYRK1A inh 58.6 (no result: GSK3B inh) | Dyrk1A artifact inactive
Cc1cc(Cl)ccc1C(=O)C1CCCN(C(=O)c2cnn(C(C)C)c2)C1 (stereo not drawn)	none
CCN(CC(=O)Nc1c(F)cccc1F)C(=O)c1cccc(S(=O)(=O)N2CCCc3ccccc32)c1	none (no result: STK33 inh, GSK3A inh, GSK3B inh)
NNC(=O)c1[nH]c2ccc([N+](=O)[O-])cc2c1-c1ccccc1	none
O=C1CC(C(=O)O)S/C(=N\N=C\c2ccc(Br)cc2)N1 (stereo not drawn)	none
C[C@@H]1O[C@@H](Oc2c(-c3cc(O)c(O)c(O)c3)oc3cc(O)cc(O)c3c2=O)[C@H](O)[C@H](O)[C@H]1O	none
COc1ccc2[nH]c(C(=O)N/N=C/c3ccc(OC)c(O)c3)cc2c1	DYRK1A inh 63.3 | Dyrk1A artifact inactive
CCN(CC)CCCNC(=O)c1cc2c(=O)n(C)c3ccccc3c2n1C	DYRK1A inh 56.7 | Dyrk1A artifact inactive
C=C1CC2C(=O)N(Cc3cc(OC)ccc3OC)C(C(=O)OCC)(C(=O)OCC)C1N2C(=O)OC(C)(C)C (stereo not drawn)	none
Cc1ccc(S(=O)(=O)/N=C2\C=C(NS(=O)(=O)c3ccccc3)C(=O)c3ccccc32)c(C)c1	none (no result: STK33 inh, GSK3A inh, GSK3B inh)
CCN(CC)Cc1c(C(=O)N/N=C/c2cccnc2)nnn1-c1nonc1N	GSK3A inh 53
CC1(C)C=Cc2cc3ccc(=O)oc3cc2O1	DYRK1A inh 59.3 | Dyrk1A artifact inactive
COc1ccc2nc(NC(=O)C3CSC4(C)CCC(=O)N34)sc2c1 (stereo not drawn)	none
O=c1oc2c(-c3cccc(F)c3)cc(O)cc2s1	DYRK1A inh 65.3 | Dyrk1A artifact inactive
